From ChEMBL document CHEMBL4715736, “Identification of anticancer agents based on the thieno[2,3-b]pyridine and 1H-pyrazole molecular scaffolds” (2016)

How the values were obtained:
Type in all cases: functional
[1] = tested on: CCRF-CEM; experiment: Growth inhibition of human CCRF-CEM cells assessed as cell growth at 0.1 uM incubated for 48 hrs by sulforhodamine B assay relative to control; conditions: read-out: Activity
Method in brief: (§1)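 NCI Developmental Therapeutics Program NCI60 panel. Compounds that were active in the 10 µM one-dose screen went on to dose–response testing. Growth at each concentration is expressed relative to untreated control (100%). GI50 (concentration giving 50% of maximal inhibition of proliferation) and TGI (concentration giving total growth inhibition) were derived from the curves.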

[2] = tested on: UACC-257; experiment: Growth inhibition of human UACC-257 cells assessed as cell growth at 100 uM incubated for 48 hrs by sulforhodamine B assay relative to control; conditions: read-out: Activity
[3] = tested on: A498; experiment: Growth inhibition of human A498 cells incubated for 48 hrs by sulforhodamine B assay; method in brief: as §1
[4] = tested on: SN12C; experiment: Growth inhibition of human SN12C cells assessed as cell growth at 100 uM incubated for 48 hrs by sulforhodamine B assay relative to control; conditions: read-out: Activity
[5] = tested on: MDA-MB-231; experiment: Growth inhibition of human MDA-MB-231 cells assessed as cell growth at 1 uM incubated for 48 hrs by sulforhodamine B assay relative to control; conditions: read-out: Activity
[6] = tested on: OVCAR-4; experiment: Growth inhibition of human OVCAR-4 cells incubated for 48 hrs by sulforhodamine B assay
Method in brief: (§2)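 NCI DTP 60-line human tumour panel. Dose-response curves were run only for ligands active in the initial 10 µM screen. GI50 (concentration giving 50% of maximal inhibition of proliferation) and TGI (concentration giving total growth inhibition) were derived from these curves.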

[7] = tested on: DU-145; experiment: Growth inhibition of human DU-145 cells assessed as cell growth at 100 uM incubated for 48 hrs by sulforhodamine B assay relative to control; conditions: read-out: Activity; method in brief: as §1
[8] = tested on: NCI-H522; experiment: Growth inhibition of human NCI-H522 cells assessed as cell growth at 0.1 uM incubated for 48 hrs by sulforhodamine B assay relative to control; conditions: read-out: Activity
[9] = tested on: NCI-H322M; experiment: Growth inhibition of human NCI-H322M cells incubated for 48 hrs by sulforhodamine B assay
Method in brief: (§3)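 NCI60 panel at the NCI Developmental Therapeutics Program. Only compounds active in the 10 µM screen went to dose-response testing. GI50, the concentration giving 50% of maximal inhibition of proliferation, and TGI, the concentration giving total growth inhibition, were derived from the dose-response curves.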

[10] = tested on: HT-29; experiment: Growth inhibition of human HT-29 cells assessed as cell growth at 1 uM incubated for 48 hrs by sulforhodamine B assay relative to control; conditions: read-out: Activity
[11] = tested on: SF-268; experiment: Growth inhibition of human SF-268 cells assessed as cell growth at 1 uM incubated for 48 hrs by sulforhodamine B assay relative to control; conditions: read-out: Activity
[12] = tested on: A498; experiment: Growth inhibition of human A498 cells assessed as cell growth at 1 uM incubated for 48 hrs by sulforhodamine B assay relative to control; conditions: read-out: Activity; method in brief: as §1
[13] = tested on: OVCAR-4; experiment: Growth inhibition of human OVCAR-4 cells assessed as cell growth at 1 uM incubated for 48 hrs by sulforhodamine B assay relative to control; conditions: read-out: Activity
[14] = tested on: HCC 2998; experiment: Growth inhibition of human HCC 2998 cells assessed as cell growth at 100 uM incubated for 48 hrs by sulforhodamine B assay relative to control; conditions: read-out: Activity; method in brief: as §1
[15] = tested on: OVCAR-3; experiment: Growth inhibition of human OVCAR-3 cells assessed as cell growth at 0.01 uM incubated for 48 hrs by sulforhodamine B assay relative to control; conditions: read-out: Activity
[16] = tested on: SK-OV-3; experiment: Growth inhibition of human SK-OV-3 cells incubated for 48 hrs by sulforhodamine B assay; method in brief: as §2
[17] = tested on: 786-0; experiment: Growth inhibition of human 786-0 cells assessed as cell growth at 1 uM incubated for 48 hrs by sulforhodamine B assay relative to control; conditions: read-out: Activity; method in brief: as §1
[18] = tested on: SNB-19; experiment: Growth inhibition of human SNB-19 cells assessed as cell growth at 0.01 uM incubated for 48 hrs by sulforhodamine B assay relative to control; conditions: read-out: Activity
[19] = tested on: KM12; experiment: Growth inhibition of human KM12 cells assessed as cell growth at 0.1 uM incubated for 48 hrs by sulforhodamine B assay relative to control; conditions: read-out: Activity
[20] = tested on: HT-29; experiment: Growth inhibition of human HT-29 cells assessed as cell growth at 100 uM incubated for 48 hrs by sulforhodamine B assay relative to control; conditions: read-out: Activity
[21] = tested on: OVCAR-4; experiment: Growth inhibition of human OVCAR-4 cells assessed as cell growth at 100 uM incubated for 48 hrs by sulforhodamine B assay relative to control; conditions: read-out: Activity
[22] = tested on: SW-620; experiment: Growth inhibition of human SW-620 cells assessed as cell growth at 1 uM incubated for 48 hrs by sulforhodamine B assay relative to control; conditions: read-out: Activity
[23] = tested on: K562; experiment: Growth inhibition of human K562 cells assessed as cell growth at 0.1 uM incubated for 48 hrs by sulforhodamine B assay relative to control; conditions: read-out: Activity
[24] = tested on: SF-295; experiment: Growth inhibition of human SF-295 cells assessed as cell growth at 1 uM incubated for 48 hrs by sulforhodamine B assay relative to control; conditions: read-out: Activity
[25] = tested on: LOX IMVI; experiment: Growth inhibition of human LOX IMVI cells assessed as cell growth at 100 uM incubated for 48 hrs by sulforhodamine B assay relative to control; conditions: read-out: Activity
[26] = tested on: SNB-75; experiment: Growth inhibition of human SNB-75 cells assessed as cell growth at 0.01 uM incubated for 48 hrs by sulforhodamine B assay relative to control; conditions: read-out: Activity
[27] = tested on: SK-MEL-28; experiment: Growth inhibition of human SK-MEL-28 cells assessed as cell growth at 1 uM incubated for 48 hrs by sulforhodamine B assay relative to control; conditions: read-out: Activity
[28] = tested on: HOP-92; experiment: Growth inhibition of human HOP-92 cells incubated for 48 hrs by sulforhodamine B assay; method in brief: as §3
[29] = tested on: SK-MEL-28; experiment: Growth inhibition of human SK-MEL-28 cells incubated for 48 hrs by sulforhodamine B assay; method in brief: as §2
[30] = tested on: OVCAR-8; experiment: Growth inhibition of human OVCAR-8 cells assessed as cell growth at 100 uM incubated for 48 hrs by sulforhodamine B assay relative to control; conditions: read-out: Activity
[31] = tested on: SR; experiment: Growth inhibition of human SR cells assessed as cell growth at 100 uM incubated for 48 hrs by sulforhodamine B assay relative to control; conditions: read-out: Activity
[32] = tested on: MDA-MB-231; experiment: Growth inhibition of human MDA-MB-231 cells assessed as cell growth at 0.01 uM incubated for 48 hrs by sulforhodamine B assay relative to control; conditions: read-out: Activity
[33] = tested on: IGROV-1; experiment: Growth inhibition of human IGROV-1 cells assessed as cell growth at 100 uM incubated for 48 hrs by sulforhodamine B assay relative to control; conditions: read-out: Activity
[34] = tested on: M14; experiment: Growth inhibition of human M14 cells assessed as cell growth at 0.01 uM incubated for 48 hrs by sulforhodamine B assay relative to control; conditions: read-out: Activity
[35] = tested on: OVCAR-5; experiment: Growth inhibition of human OVCAR-5 cells assessed as cell growth at 0.01 uM incubated for 48 hrs by sulforhodamine B assay relative to control; conditions: read-out: Activity
[36] = read-out: LC50 (the source's name)

With `CCc1ccccc1NC(=O)c1sc2nc3c(cc2c1N)C(=O)CCC3` the growth at 0.1 µM [1] was 89%, the growth at 100 µM [2] was 25% and the GI50 [3] was 0.18 µM. The TGI [3] was 4 µM, the CC50 [3, 36] was > 100 µM and the growth at 100 µM [4] was 22%. For the same molecule, the growth at 1 µM [5] was 52%, the GI50 [6] was 0.0315 µM and the TGI [6] was > 100 µM. For the same molecule, the CC50 [6, 36] was > 100 µM, the growth at 100 µM [7] was 2% and the growth at 0.1 µM [8] was 88%. For the same molecule, the TGI [9] was > 100 µM, the CC50 [9, 36] was > 100 µM and the growth at 1 µM [10] was 13%. The growth at 1 µM [11] was 53%, the growth at 1 µM [12] was -14% and the growth at 1 µM [13] was 45%. For the same molecule, the growth at 100 µM [14] was 3%, the growth at 0.01 µM [15] was 107% and the GI50 [16] was 0.537 µM. For the same molecule, the TGI [16] was 75.7 µM, the CC50 [16, 36] was > 100 µM and the growth at 1 µM [17] was 38%. For the same molecule, the growth at 0.01 µM [18] was 91%, the growth at 0.1 µM [19] was 92% and the growth at 100 µM [20] was -7%. The growth at 100 µM [21] was 8%, the growth at 1 µM [22] was 18% and the growth at 0.1 µM [23] was 63%. It also gave a growth at 1 µM [24] of 13%, a growth at 100 µM [25] of 24% and a growth at 0.01 µM [26] of 73%. The growth at 1 µM [27] was 49%, the LC50 (concentration killing 50% of the starting cells) [28] was > 100 µM and the TGI [28] was ≥ 100 µM. The GI50 [29] was 0.001 µM, the LC50 [29] was > 100 µM and the TGI [29] was > 100 µM. The growth at 100 µM [30] was 10%, the growth at 100 µM [31] was 2% and the growth at 0.01 µM [32] was 97%. The growth at 100 µM [33] was 7%, the growth at 0.01 µM [34] was 90% and the growth at 0.01 µM [35] was 84%.
